Measurements of several laboratories.
Compare with care: the assays were run in different laboratories.
Target: Rho-associated protein kinase 2 (ROCK2, Homo sapiens, UniProt O75116)

Structure (SMILES)	effect on	mode	method	concentration	quantity	value
CC#CC(=O)N1CCC[C@H]1c1nc(-c2ccc(C(=O)Nc3ccccn3)cc2)c2c(N)nccn12	enzyme activity	inhibitor	–	1 µM	inhibition	29%
CN1CCN(C(=O)c2ccc(NC(=O)Nc3ccc(N(C)c4ccnc(Nc5ccc(CS(C)(=O)=O)cc5)n4)cc3)cc2)CC1	binding	–	–	1 µM	remaining binding	1.5%
C=CC(=O)N1CCC[C@@H](n2nc(-c3ccc(Oc4ccccc4)cc3)c3c(N)ncnc32)C1	enzyme activity	inhibitor	–	1 µM	inhibition	0%
C#Cc1cc(-c2cc(Nc3nc(N[C@@H](C)c4ccc(F)cn4)ncc3Cl)n[nH]2)ccc1C=O	enzyme activity	inhibitor	–	0.2 µM	inhibition	5.91%
N#Cc1ccc(NC(=O)Nc2ccccc2)cc1	cell-free assay	–	competition with immobilised ligand	25 µM	remaining binding	63%
C#Cc1cnc(Nc2ccnc(CO)c2)nc1Nc1ccccc1S(C)(=O)=NC#N (stereo not drawn)	cell-free assay	–	–	1 µM	remaining signal	49%
CCCCC(=O)Nc1ccc(-c2ccc3ncn(CCC)c(=O)c3c2)cn1	binding	–	competition with immobilised ligand	0.5 µM	remaining binding	100%
C[C@H]1CC[C@H](n2c3cnccc3c3cnc(Nc4ccc5c(n4)CCN(C(=O)CO)C5)nc32)CC1	cell-free assay	–	–	1 µM	remaining signal	95%
Cc1cc(O)c(-c2ccc([C@@H](C)CN(C)C)cc2)c2c1[nH]c(=O)c1sccc12	enzyme activity	inhibitor	–	0.1 µM	inhibition	14.6%
